Source: ChEMBL document CHEMBL1155025, “Xanthones from the botanical dietary supplement mangosteen (Garcinia mangostana) with aromatase inhibitory activity” (J Nat Prod, 2008)

Tests used:
Aromatase [1] = target: T1, Aromatase (Homo sapiens, UniProt P11511); experiment: Inhibition of aromatase in human placental microsomes at 20 ug/ml relative to control; parameters: species or system Placenta; scale not given: the % may be the effect or the level left
T1 sequence (P11511 whole entry): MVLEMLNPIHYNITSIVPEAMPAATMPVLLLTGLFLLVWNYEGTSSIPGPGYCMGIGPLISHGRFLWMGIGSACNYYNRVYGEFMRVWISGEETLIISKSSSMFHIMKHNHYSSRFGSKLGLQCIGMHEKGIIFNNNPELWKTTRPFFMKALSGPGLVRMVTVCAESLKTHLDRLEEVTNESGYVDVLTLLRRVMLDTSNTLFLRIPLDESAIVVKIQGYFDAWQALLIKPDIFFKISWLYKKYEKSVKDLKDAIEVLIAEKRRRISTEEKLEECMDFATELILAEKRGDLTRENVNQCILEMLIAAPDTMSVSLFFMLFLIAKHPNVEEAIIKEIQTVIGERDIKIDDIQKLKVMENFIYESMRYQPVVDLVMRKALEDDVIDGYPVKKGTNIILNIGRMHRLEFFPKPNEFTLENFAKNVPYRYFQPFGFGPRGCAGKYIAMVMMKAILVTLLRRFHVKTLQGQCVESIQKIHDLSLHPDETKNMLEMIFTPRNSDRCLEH
Summary of the method: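 Radiometric placental microsome assay with samples at 20 µg/mL in DMSO, in triplicate. 100 nM [1β-3H]androstenedione, pH 7.0 phosphate buffer, 5% propylene glycol, and NADPH-regenerating system. Reaction started with 50 µg microsomes, run 15 min at 37 °C, and stopped with CHCl3. 3H2O counted; percent control activity taken relative to DMSO.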

Aromatase [2] = target: T1, Aromatase; experiment: Inhibition of aromatase in human placental microsomes; parameters: species or system Placenta
Summary of the method: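 Human term placental microsomes (50 µg, processed at 4 °C) incubated for 15 min at 37 °C with 100 nM [1β-3H]androstenedione in 0.1 M potassium phosphate pH 7.0, 5% propylene glycol, and NADPH-regenerating system. Quenched with CHCl3; 3H2O in aqueous layer counted by scintillation. IC50 derived from dose-response testing.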

Aromatase [3] = target: T1, Aromatase; experiment: Inhibition of aromatase over-expressed in human SKBR3 cells at 50 uM relative to control; assay type: cell-based; parameters: scale not given: the % may be the effect or the level left; details: SK-BR-3, human; read-out: Activity
Summary of the method: (§1)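 SK-BR-3 human breast cancer cells overexpressing aromatase, treated in triplicate. 0.1% DMSO serves as negative control. Tritiated water formation is read as pmol 3H2O/h per 10^6 live cells and expressed as percent control activity versus DMSO.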

SK-BR-3 = experiment: Cytotoxicity against human SKBR3 cells assessed as survival by MTT assay relative to control; assay type: functional
Summary of the method: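 MTT viability assay in SK-BR-3 human breast cancer cells that overexpress aromatase. Cells exposed to samples in DMSO, with DMSO as negative control. Six replicates. Read-out is percent cell survival relative to the DMSO control. IC50 obtained from a concentration–response curve.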

Aromatase [4] = target: T1, Aromatase; experiment: Inhibition of aromatase over-expressed in human SKBR3 cells; assay type: cell-based, SK-BR-3
Summary of the method: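 SK-BR-3 human breast cancer cells overexpressing aromatase were treated in triplicate at various concentrations (screen at 50 µM), with 0.1% DMSO as negative control and 10 nM letrozole as positive control. Read-out was pmol 3H2O formed per hour per 10^6 live cells. Percent control activity was calculated versus DMSO.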

Aromatase [5] = target: T1, Aromatase; experiment: Inhibition of aromatase over-expressed in human SKBR3 cells at 10 nM relative to control; assay type: cell-based; parameters: scale not given: the % may be the effect or the level left; details: SK-BR-3, human; read-out: Activity; summary of the method: as §1

| SMILES | Activity (Aromatase [1]) | IC50 (Aromatase [2]) | activity at 50 µM (Aromatase [3]) | also measured |
| --- | --- | --- | --- | --- |
| COc1c(O)cc2oc3cc(O)c(CC=C(C)C)c(O)c3c(=O)c2c1CC=C(C)C [MANGOSTIN] | 22.2% | 20.7 µM | 59.4% | Survival (SK-BR-3): 18.4% |
| CC(C)=CCc1c(O)cc2oc3cc(O)c(O)c(CC=C(C)C)c3c(=O)c2c1O | 4.7% | 6.9 µM | -0.5% | IC50 (Aromatase [4]): 4.97 µM |
| CC(C)=CCc1c(O)cc2oc3c(CC=C(C)C)c(O)c(O)c(CC=C(C)C)c3c(=O)c2c1O [GARCINONE E] | 23.9% | 25.1 µM | 32.3% | Survival (SK-BR-3): 52.3% |
| COc1c(O)cc2oc3cc(O)c4c(c3c(=O)c2c1CC=C(C)C)OC(C)(C)CC4 | 52.6% |  |  |  |
| COc1c(O)cc2oc3cc(O)c(CC=C(C)C)c(O)c3c(=O)c2c1CCC(C)(C)O [GARCINONE D] | 10% | 5.2 µM | 50.7% | Survival (SK-BR-3): 89.4% |
| N#Cc1ccc(C(c2ccc(C#N)cc2)n2cncn2)cc1 [LETROZOLE] |  |  |  | activity at 0.01 µM (Aromatase [5]): 7.4% |
| CC(C)=CCc1c(O)cc2oc3c(CC=C(C)C)c(O)c4c(c3c(=O)c2c1O)C=CC(C)(C)O4 [TOVOPHYLLINE A] | 74.7% |  |  |  |

Second part, led by results:

| Activity (Aromatase [1]) | SMILES | IC50 (Aromatase [2]) | activity at 50 µM (Aromatase [3]) | also measured |
| --- | --- | --- | --- | --- |
| 78.8% | CC(C)=CCC/C(C)=C/Cc1c(O)cc2oc3c(O)cccc3c(=O)c2c1O [MANGOSTINONE] |  |  |  |
| 75.9% | CC(C)=CCc1c(O)c(CC=C(C)C)c2oc3c(O)ccc(O)c3c(=O)c2c1O [GARTANIN] |  |  |  |
| 57.8% | COc1c(CC=C(C)C)c(O)c2c(=O)c3cccc(O)c3oc2c1CC=C(C)C [CUDRAXANTHONE G] |  |  |  |
| 80.8% | CC(C)=CCC/C(C)=C/Cc1c(O)cc2oc3c(O)ccc(O)c3c(=O)c2c1O [SMEATHXANTHONE A] |  |  |  |
| 55.1% | COc1c(CC=C(C)C)c(O)c2c(=O)c3c(O)ccc(O)c3oc2c1CC=C(C)C |  |  |  |
| 82.6% | CC(C)=CCc1c(O)c(CC=C(C)C)c2oc3c(O)cccc3c(=O)c2c1O [8-DEOXYGARTANIN] |  |  |  |
